Measurements taken from PubChem BioAssay.
Activity calls are given as the source filed them.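 How the source made its calls, unless noted: active means visually confirmed hit in the image check and inhibition above 20%; inconclusive means visually confirmed hit but inhibition not above 20%; inactive means no visual hit in the image check.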

How the values were obtained:
[1] = inhibitors of TNFa-induced NFkB p65 translocation, primary screen, imaging, HUVEC, MLSMR starter and 10KST1 sets (AID 438;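 active means inhibition above 20% together with a positive visual image hit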;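 further: compound added about 3h40 before a 20 min TNFalpha stimulation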;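 on inhibition: signal is the nuclear over cytoplasmic p65 intensity ratio per well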); details: HUVEC TNFa-induced p65 nuclear translocation; cell count: measured here: nuclei count (cytotoxicity indicator), at 2.08 µM; inhibition: at 2 µM, stronger effect = higher value, 0% TNFa-plus-vehicle, 100% no-TNFa wells
[2] = reduction of polyQ htt aggregates in cells – imaging, exon1htt(103Q)mCFP cells, high-content imaging, primary screen (AID 483;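 active means visual image review flags a hit and inhibition of aggregation exceeds 20%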;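 further: compound exposure lasted 3 days before fixation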;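 on nuclei count: percent of the per-plate median nuclei count of sample wells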); details: exon1htt(103Q)mCFP cell line, aggregate imaging, at 2 µM; inhibition of aggregation: stronger effect = higher value; nuclei count: measured here: cell count, toxicity
[3] = endothelial E-selectin expression blockers – imaging, HUVEC, immunofluorescence, MLSMR starter and 10KST1 sets, primary screen (AID 487); details: HUVEC TNFalpha-induced E-selectin immunofluorescence imaging, at 2 µM; inhibition: stronger effect = higher value; nuclei count: measured here: cell number, toxicity;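 on inhibition: signal is fraction of cell area covered by stained E-selectin grains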;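 on nuclei count: 100% = median nuclei count of all wells on the same plate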
[4] = molecular target: Voltage-gated potassium channel subunit beta-2 (Rattus norvegicus) (UniProt P62483); assay: inhibitors of rat Kvbeta2 reductase activity – biochemical, NADPH fluorescence, primary screen (AID 622;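 active means fluorescence slope higher than the sample average by over 3 SD, cut at about -0.22 in these data, passing the limit was not always enough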;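 further: slope of raw intensity against log time taken from 70 to 1610 s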); details: recombinant KvBeta, 4-cyanobenzaldehyde reduction, at 10 µM, stronger effect = higher value
Sequence of Voltage-gated potassium channel subunit beta-2 (Rattus norvegicus) (P62483 whole entry, looked up): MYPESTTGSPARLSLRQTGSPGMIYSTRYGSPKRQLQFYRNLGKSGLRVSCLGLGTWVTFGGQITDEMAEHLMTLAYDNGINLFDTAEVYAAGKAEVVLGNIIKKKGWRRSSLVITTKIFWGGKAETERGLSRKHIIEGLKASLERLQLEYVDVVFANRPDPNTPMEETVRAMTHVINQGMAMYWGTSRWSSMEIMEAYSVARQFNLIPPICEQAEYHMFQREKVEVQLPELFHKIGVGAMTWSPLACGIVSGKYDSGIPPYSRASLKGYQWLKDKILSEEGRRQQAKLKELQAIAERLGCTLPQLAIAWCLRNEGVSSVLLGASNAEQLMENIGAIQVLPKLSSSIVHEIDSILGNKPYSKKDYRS

[5] = molecular target: Voltage-gated potassium channel subunit beta-2 (Rattus norvegicus) (UniProt P62483); assay: enhancers of rat Kvbeta2 NADPH turnover – biochemical, NADPH fluorescence, primary screen (AID 623;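 active means NADPH fluorescence slope more negative than the mean of all samples by about 3 SD, 99.7% confidence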;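 further: fluorescence intensity change per second fitted from 20 to 320 s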); details: Recombinant KvBeta, NADPH fluorescence decrease slope, 10 min; at 10 µM; stronger effect = lower value
[6] = molecular target: Muscarinic acetylcholine receptor M4 (Homo sapiens) (UniProt P08173); assay: M4-linked GIRK flux change, two-sided – cell-based, HEK293 M4/GIRK, thallium flux, BTC-AM, M4 allosteric agonist project, primary screen (AID 625;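 active means fluorescence slope after compound addition differing from the mean of all tested samples at 99.7% confidence, mostly higher but some lower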;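 further: thallium influx through GIRK channels coupled to M4 in HEK293 cells with BTC-AM dye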); details: at 10 µM, actives lie on both sides
Sequence of Muscarinic acetylcholine receptor M4 (Homo sapiens) (P08173 whole entry, looked up): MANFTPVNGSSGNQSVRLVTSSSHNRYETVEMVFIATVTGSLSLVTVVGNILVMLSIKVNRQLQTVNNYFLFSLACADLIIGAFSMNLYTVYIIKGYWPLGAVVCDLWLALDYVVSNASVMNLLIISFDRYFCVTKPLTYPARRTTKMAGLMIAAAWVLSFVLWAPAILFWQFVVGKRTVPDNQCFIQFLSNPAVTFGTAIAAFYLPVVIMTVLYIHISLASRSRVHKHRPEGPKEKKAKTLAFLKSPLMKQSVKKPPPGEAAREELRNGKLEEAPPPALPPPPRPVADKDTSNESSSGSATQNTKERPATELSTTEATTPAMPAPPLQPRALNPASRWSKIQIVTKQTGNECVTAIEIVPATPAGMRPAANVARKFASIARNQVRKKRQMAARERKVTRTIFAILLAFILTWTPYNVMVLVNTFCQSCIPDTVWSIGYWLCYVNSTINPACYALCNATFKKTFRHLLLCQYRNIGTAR
Summary of the method: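 Material: M4/GIRK1/GIRK2 stable HEK293 cell line. Medium: pH 7.3 thallium assay buffer. Dosing: single compound concentration, 10 µM final. Schedule: 1 h dye loading, 2 min kinetic read. Measured by: kinetic fluorescence with BTC-AM dye. Read-out: post-addition slope, 15–24 s, of baseline-normalized fluorescence. Benchmarks: carbachol and DMSO controls.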

[7] = blockers of RIG-like receptor reporter activation – cell-based, Sendai virus stimulus, luciferase, 10K MLSCN set, TLR/RLR signaling modifier project, primary screen (AID 602276;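 active means inhibition at or above 50% at 10 µM; inactive means inhibition below 50%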;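 further: firefly luciferase from ISG56 promoter only with Renilla not read in this screen; 0% = Sendai virus plus DMSO and 100% = medium plus DMSO without virus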); details: HEK293 RL24 IRF3 luciferase reporter, at 10 µM, stronger effect = higher value
[8] = TLR3 IRF3 reporter activation blockers – cell-based, poly I:C stimulus, luciferase, 10K MLSCN set, primary screen (AID 602277;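 active means inhibition of the reporter signal at or above 50%; inactive means inhibition below 50%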); details: HEK293-TLR3 RL24 IRF3 luciferase reporter, at 10 µM, stronger effect = higher value

Compound | cell count [1] | inhibition [1] | inhibition of aggregation [2] | nuclei count [2] | inhibition [3] | nuclei count [3] | fluorescence slope [4] | NADPH fluorescence slope [5] | fluorescence slope [6] | inhibition [7] | inhibition [8]
Cc1cc(C(=O)Nc2cccc(O)c2)c(C)o1 | 477 | 9.9% (inactive) | 2.6% (inactive) | 78.5% | -76.5% (inactive) | 112% | -0.566 (inactive) | -5.1e-05 (inactive) | 0.00709 (inactive) | 0.52% (inactive) | -20.8% (inactive)
COc1ccccc1NC(=O)CC(NCc1ccccc1)C(=O)O (stereo not drawn) | 405 | -8.3% (inactive) | -9.7% (inactive) | 63.1% | 14.4% (inactive) | 100% | -0.223 (inactive) | -1.3e-05 (inactive) | 0.00589 (inactive) | 8.88% (inactive) | 5.77% (inactive)
Cc1cc(NC(=O)CSc2nc3ccsc3c(=O)n2NC(=O)c2ccccc2)no1 | 317 | -1.2% (inactive) | -4.7% (inactive) | 102% | -234% (inactive) | 117% | -0.449 (inactive) | 9e-05 (inactive) | 0.00651 (inactive) | -39.7% (inactive) | -61.1% (inactive)
CC(C)Cn1cc(C(=O)NCC2CCCO2)c2c3ccccc3n(C)c2c1=O (stereo not drawn) | 267 | 11.4% (inactive) | 3.2% (inactive) | 79.8% | -24.4% (inactive) | 107% | -0.523 (inactive) | -3.1e-05 (inactive) | 0.00592 (inactive) | 13.7% (inactive) | 18.7% (inactive)
O=c1oc(-c2ccco2)nc2ccccc12 | 460 | 1% (inactive) | 2.1% (inactive) | 92.5% | -332% (inactive) | 132% | -0.559 (inactive) | -4.2e-05 (inactive) | 0.00609 (inactive) | 13.9% (inactive) | 15.3% (inactive)
CCn1c(=O)cc(SCC(=O)NCC2CCCO2)c2ccccc21 (stereo not drawn) | 404 | -4.9% (inactive) | 0% (inactive) | 97.1% | 32.5% (inactive) | 103% | -0.568 (inactive) | -1.6e-05 (inactive) | 0.00498 (inactive) | 18.5% (inactive) | 34.6% (inactive)
CC(=O)OC(C(=O)NCc1ccco1)c1cccnc1 (stereo not drawn) | 609 | -36.2% (inactive) | -14.7% (inactive) | 105% | -9.7% (inactive) | 135% | -0.553 (inactive) | -7.1e-05 (inactive) | 0.00644 (inactive) | 13% (inactive) | 15.9% (inactive)
CCN(CC)S(=O)(=O)c1ccc(C(=O)Oc2ccc3c(c2)OCO3)cc1 | 603 | -8.9% (inactive) | -5% (inactive) | 108% | -19.8% (inactive) | 110% | -0.477 (inactive) | 1.4e-07 (inactive) | 0.00717 (inactive) | 1.83% (inactive) | 9.42% (inactive)
CCCNS(=O)(=O)c1ccc(OCC(=O)Nc2ccccc2F)cc1 | 408 | 8.2% (inactive) | -23% (inactive) | 99.5% | -57.2% (inactive) | 100% | -0.557 (inactive) | -2.6e-05 (inactive) | 0.00506 (inactive) | 19.7% (inactive) | 15.2% (inactive)
CCOc1ccc2cc(C#N)c(SCC(=O)N3CCCC3)nc2c1 | 451 | -6.5% (inactive) | 3.1% (inactive) | 99.8% | -32% (inactive) | 109% | -0.551 (inactive) | -5.2e-05 (inactive) | 0.00682 (inactive) | -13.8% (inactive) | -15.2% (inactive)
CCNc1oc(COc2ccccc2F)nc1C#N | 318 | 14.7% (inactive) | -13.4% (inactive) | 106% | -8.8% (inactive) | 94.1% | -0.578 (inactive) | -2.3e-07 (inactive) | 0.00601 (inactive) | 0.938% (inactive) | -48.6% (inactive)
COc1ccc(-c2nn3c(-c4ccncc4)nnc3s2)cc1OC | 562 | 5.4% (inactive) | -7.4% (inactive) | 90.8% | 24.6% (inactive) | 105% | -0.42 (inactive) | -0.000356 (inactive) | 0.00419 (inactive) | 19.4% (inactive) | 24.2% (inactive)
CCOC(=O)c1[nH]c(C)c(C(=O)Nc2ccccc2F)c1C | 637 | -9.7% (inactive) | -35.4% (inactive) | 48.5% | 11.3% (inactive) | 94.5% | -0.435 (inactive) | 2.7e-05 (inactive) | 0.00822 (inactive) | 27.9% (inactive) | -0.299% (inactive)
CCNC(=O)CC1C(=O)N(c2ccccc2)C(=O)N1Cc1ccc(OC)cc1 (stereo not drawn) | 442 | 5.9% (inactive) | -1.6% (inactive) | 69.1% | -289% (inactive) | 92.6% | -0.567 (inactive) | 2e-05 (inactive) | 0.00553 (inactive) | 14.5% (inactive) | 21.8% (inactive)
Cc1nnc(C)c2c(C)n(-c3ccc(Br)cc3)c(C)c12 | 305 | 2.5% (inactive) | -3.9% (inactive) | 104% | -47.7% (inactive) | 111% | -0.497 (inactive) | -4.6e-05 (inactive) | 0.00472 (inactive) | 18% (inactive) | 27.9% (inactive)
O=C(NC1CCCC1)c1ccc(S(=O)(=O)N2CCCC2)cc1 | 452 | -8% (inactive) | 1.5% (inactive) | 104% | -93.7% (inactive) | 120% | -0.344 (inactive) | -1.7e-05 (inactive) | 0.0102 (inactive) | -19.5% (inactive) | -26.9% (inactive)
O=S(=O)(c1ccc(OCC(O)CN2CCc3ccccc3C2)cc1)N1CCOCC1 (stereo not drawn) | 749 | 1.6% (inactive) | 6.1% (inactive) | 114% | -51.2% (inactive) | 132% | -0.549 (inactive) | 1.9e-05 (inactive) | 0.00569 (inactive) | 15.9% (inactive) | 26.7% (inactive)
Oc1cccc2ccc(Nc3ccccn3)nc12 | 583 | -9.7% (inactive) | -24.8% (inactive) | 82.5% | 11.4% (inactive) | 99.8% | -0.563 (inactive) | -3.9e-05 (inactive) | 0.0033 (inactive) | 11% (inactive) | 97.5% (active)
Cc1ccc(Cn2nnc3c(=O)n(CC(=O)NCC4CCCO4)cnc32)cc1 (stereo not drawn) | 792 | -13.6% (inactive) | -20.8% (inactive) | 102% | -51.5% (inactive) | 98.4% | -0.459 (inactive) | -4.1e-05 (inactive) | 0.00672 (inactive) | 9.27% (inactive) | 18.9% (inactive)
CC(C)CC(c1nnnn1C1CCCC1)N1CCN(c2ccccc2F)CC1 (stereo not drawn) | 384 | -3.6% (inactive) | 6.8% (inactive) | 91.4% | -26.9% (inactive) | 109% | -0.589 (inactive) | 2e-05 (inactive) | 0.00507 (inactive) | 15.2% (inactive) | 26.4% (inactive)
O=C1CC(c2ccco2)CC(O)=C1C=NCC1NCCc2ccccc21 (stereo not drawn) | 330 | -2.8% (inactive) | 5.8% (inactive) | 94.2% | -123% (inactive) | 125% | -0.511 (inactive) | 2.1e-05 (inactive) | 0.00572 (inactive) | 17.9% (inactive) | 27.2% (inactive)
COc1cc(C(=O)Nc2cc(Cl)ccc2C)c(-n2cnnn2)cc1OC | 715 | 8.8% (inactive) | 15.8% (inactive) | 83.5% | -62.1% (inactive) | 117% | -0.474 (inactive) | 0.00014 (inactive) | 0.00699 (inactive) | 13.5% (inactive) | 15.4% (inactive)
COc1ccc(N2CCN(C(=O)CSc3nnc(Cn4nnc5ccccc54)n3C)CC2)cc1 | 525 | 5.7% (inactive) | -2.8% (inactive) | 103% | -48.7% (inactive) | 101% | -0.578 (inactive) | -2.5e-05 (inactive) | 0.0066 (inactive) | -9.14% (inactive) | -5.63% (inactive)
O=C1CS/C(=N\C(=O)N2c3ccccc3Sc3ccccc32)N1 | 373 | 8% (inactive) | 28.4% (inactive) | 87.6% | -22.3% (inactive) | 128% | -0.523 (inactive) | -5.6e-05 (inactive) | 0.00677 (inactive) | 12% (inactive) | 27.5% (inactive)
CC(C)CCNC(=O)NC(=O)CN1C(=O)NC2(CCCCC2)C1=O | 560 | -14.9% (inactive) | 13.2% (inactive) | 106% | -209% (inactive) | 87% | -0.498 (inactive) | 7.2e-05 (inactive) | 0.00636 (inactive) | -8.08% (inactive) | -2.49% (inactive)
CCOC(=O)C1CCN(C(=O)CSc2n[nH]c(=O)[nH]c2=O)CC1 | 653 | 7.8% (inactive) | 16.5% (inactive) | 88.6% | 34.2% (inactive) | 114% | -0.339 (inactive) | -5.5e-05 (inactive) | 0.00512 (inactive) | 12.2% (inactive) | 9.53% (inactive)
O=C(c1ccccc1)c1ccc2nc[nH]c2c1 | 762 | -1.2% (inactive) | -14.8% (inactive) | 94.7% | -48.9% (inactive) | 128% | -0.571 (inactive) | -3.1e-05 (inactive) | 0.00464 (inactive) | -13.6% (inactive) | -34.9% (inactive)
Cc1cc(NC(=O)NC(=O)c2cccc(OC(F)(F)C(F)F)c2)n[nH]1 | 520 | -14% (inactive) | -5.5% (inactive) | 76.8% | -45% (inactive) | 102% | -0.539 (inactive) | 0.000153 (inactive) | 0.00729 (inactive) | -14.7% (inactive) | -48.5% (inactive)
